Screening results (PubChem)
RGS4 act = RGS4 potentiators or activators, primary screen, cell-based, HEK293 M3R inducible RGS4, calcium flux; carbachol calcium flux Fluo4; active compounds read low; B-score at 10 µM; hit rate 0.92% among 310,000; AID 463111, 2010;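 active means B-score of the integrated calcium signal more than 4 SD below the library mean, with starting fluorescence not abnormally high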;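 further: negative B-score means reduced calcium response which marks RGS4 activation or potentiation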
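test system = HEK293 cells with stable M3R and inducible RGS4 | schedule = recording 10 s baseline at 1 Hz, 100 s post-agonist | technique = Fluo4-AM (2 µM) calcium-flux fluorescence, kinetic read | measure = Agonist-evoked peak-minus-minimum fluorescence over baseline, integrated ratio, B score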
MrgX1 antagonist = antagonists of human MrgX1 receptor, primary screen, HEK293 cells, Fluo-4 calcium flux. B-score at 10 µM. Mas-related G-protein coupled receptor member X1 (Homo sapiens), Q96LB2. hit rate 1.3% among 310,000. BAM8-22 antagonism; active compounds read low;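 active means calcium-response B-score plate-corrected more than 3 library SD below zero, starting fluorescence within 5 deviations, no agonist response on first addition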;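 further: peak minus trough fluorescence over baseline after final BAM8-22 challenge near maximal dose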
Target sequence (Q96LB2 whole entry, looked up): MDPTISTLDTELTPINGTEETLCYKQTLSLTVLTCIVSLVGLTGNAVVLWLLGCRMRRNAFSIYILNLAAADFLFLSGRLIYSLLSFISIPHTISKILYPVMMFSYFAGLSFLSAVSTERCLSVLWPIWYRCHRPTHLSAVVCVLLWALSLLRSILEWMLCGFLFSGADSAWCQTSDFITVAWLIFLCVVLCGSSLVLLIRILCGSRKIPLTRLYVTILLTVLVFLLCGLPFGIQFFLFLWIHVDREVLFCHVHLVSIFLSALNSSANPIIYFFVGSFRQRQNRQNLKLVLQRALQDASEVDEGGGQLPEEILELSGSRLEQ
MrgX1 PAM = positive allosteric modulators of MrgX1, primary screen, HEK293 cells, Fluo-4 calcium flux | FDSS; active compounds read high | B-score at 10 µM | hit rate 0.63% among 310,000;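 active means plate-corrected calcium response at least 3 library SD above typical, normal starting fluorescence, not activating the receptor alone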;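 further: compound read alongside a low EC10 to EC30 dose of BAM8-22 agonist; peak minus trough fluorescence over baseline measured at the second addition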
RGS4 inh = RGS4 inhibitors, primary screen, cell-based, HEK293 M3R inducible RGS4, calcium flux; Fluo-4 calcium flux; active compounds read high; triggered by carbachol at its EC20; hit rate 0.45% among 310,000; Regulator of G-protein signaling 4 (Homo sapiens), P49798; B-score at 10 µM; AID 463165, 2010;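 active means B-score, a plate-corrected calcium signal, over three deviations above library mean, with baseline fluorescence within five deviations of library mean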;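 further: RGS4 expression induced by doxycycline in cells with stable M3 receptor; B-score is computed from the integrated fluorescence ratio over baseline after carbachol; higher B-score means a larger calcium signal and so more RGS4 inhibition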
Target sequence (P49798 whole entry, looked up): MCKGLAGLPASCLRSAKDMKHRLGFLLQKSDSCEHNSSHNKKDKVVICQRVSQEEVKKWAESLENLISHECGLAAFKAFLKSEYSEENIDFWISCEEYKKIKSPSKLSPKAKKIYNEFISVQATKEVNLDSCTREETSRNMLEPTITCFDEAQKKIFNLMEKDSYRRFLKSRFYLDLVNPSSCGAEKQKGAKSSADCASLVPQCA
MrgX1 agonist = agonists of human MrgX1 receptor, primary screen, HEK293 cells, Fluo-4 calcium flux; Mas-related G-protein coupled receptor member X1 (Homo sapiens), Q96LB2; Fluo-4 calcium fluorescence, agonist mode; active compounds read high; B-score at 10 µM; hit rate 0.44% among 310,000;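 active means calcium response B-score plate-corrected fluorescence ratio at least 3 library SD, with starting fluorescence B-score inside 5 SD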
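Assay system: stable human MrgX1 HEK293 cell line. Quantity: 15,000 cells per well. Schedule: cells plated overnight, dye loaded 0.5 h 37 °C, 0.5 h room temperature. Detection: Fluo-4 NW calcium-flux fluorescence, kinetic read. Read-out basis: peak-minus-minimum fluorescence over baseline, converted to B scores. Control set: positive and negative control wells on each plate.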
Large screens that a line does not name were inactive. Most compounds without a hit are left out; they make up all but 3.5% or so of the library.

O=C(NCc1ccccn1)c1cn(CCc2ccccc2)nn1	none
CC(C)(CNc1ccc(S(=O)(=O)C(F)(F)F)cc1[N+](=O)[O-])N1CCOCC1	none
Cc1cc[n+](-c2[nH]c(=O)sc2/C=N/NC([S-])=Nc2ccccc2)cc1	none
Cc1ccc(-c2nc(-c3ccc(Cl)cc3)sc2CC(=O)O)c(C)c1	none
Cc1cc(Br)ccc1OCCCCN1CCCCC1	RGS4 act -7
CCc1noc(C)c1C(=O)N1CCSC1=Nc1cccc(Cl)c1C	none
O=S(=O)(CCSc1nc2ccccc2s1)c1nc2ccccc2s1	RGS4 act -7.4
Brc1ccsc1/C=N/Nc1ccccc1	none
CN(CCO)c1ccc(-c2nn(C)c(=O)c3ccccc23)cc1[N+](=O)[O-]	none
c1ccc(N2CCN(c3ncnc4sc5c(c34)CCC5)CC2)cc1	none
Cc1c(CCC(=O)NCCC(=O)O)c(=O)oc2c(C)c3oc4c(c3cc12)CCCC4	none
Cc1cc(NC(=O)CCC(=O)N(CC(=O)NCC2CCCO2)c2ccc3c(c2)OCCO3)no1 (stereo unspecified)	none
Cn1ccnc1C1CCCCN1C(=O)c1cc(COc2ccc(F)cc2Cl)on1 (stereo unspecified)	RGS4 act -7.4
CCOC(=O)CCS(=O)(=O)c1ccc(-c2ccc(S(=O)(=O)CCC(=O)OCC)cc2)cc1	MrgX1 antagonist -7.1
Cc1cccc(Oc2ncnc(N)c2[N+](=O)[O-])c1C	none
COc1ccc([C@@H]2CC=C(C(=O)O)CN2S(=O)(=O)c2ccc(Cl)cc2)cc1	MrgX1 PAM 8 (no result: RGS4 act, RGS4 inh)
O=C(CSc1nc2ccccc2s1)N1c2ccccc2Sc2ccc(Cl)cc21	none
COc1cccc(-n2nnnc2S(C)(=O)=O)c1	MrgX1 agonist 48
Cc1cc(N(C)C)c(C#N)c(N2CCCCC2)n1	none
COc1ccc(C(=O)NCCCNC(=O)c2ccccn2)cc1	none
CSc1ccc(CN(C)C(=O)C(Cc2ccccc2)NC(=O)c2ccccc2)cc1 (stereo unspecified)	RGS4 act -7.3
CC(=O)Nc1ccc(C(=O)N/N=C/c2ccccc2OC(=O)c2ccc(Cl)cc2)cc1	RGS4 act -7.3
O=C(c1ccc(OC2CCN(C/C=C/c3ccc(F)cc3)CC2)cc1)N1CCCC1	none
COC(=O)c1ccc(CN2CCC(CO)(CCOc3ccccc3)CC2)cc1	RGS4 act -7
Cc1ccccc1-n1c(SCc2c(C)noc2C)nnc1-c1c[nH]c2ccccc12	MrgX1 antagonist -4.5
CCOc1cc(/C=C2\SC(=S)N(NC(=O)c3cccnc3)C2=O)ccc1O	MrgX1 antagonist -5.9
Cc1ccc(C(=O)c2c(C)oc3c2C(=O)C(=O)c2ccccc2-3)cc1	RGS4 act -7.5
O=C(NNc1ccccc1)Nc1ccccc1F	none
Cc1ccc(OCCCCN2CCC(C)CC2)cc1	RGS4 act -7.2
O=C(NC1CCCC1)C(c1ccccc1F)N(C(=O)c1ccco1)C1CCCC1 (stereo unspecified)	RGS4 act -7.13
COc1cc(/C=C2/C(=O)NN(c3ccc(Cl)cc3)C2=O)cc(OC)c1O	MrgX1 agonist 44
COc1ccc([N+](=O)[O-])c(S(=O)(=O)c2ccc(Cl)cc2)n1	MrgX1 antagonist -6.5
c1ccc2c(c1)CCN(c1ncnc3c1[nH]c1ccccc13)C2	MrgX1 antagonist -8.2
CCCOC(=O)C1[C@H]2C(=O)N(CC3CCCO3)C[C@]23C=C[C@H]1O3 (stereo partly specified)	none
C=CCN1C(=O)S/C(=C/c2ccsc2)C1=O	none
O=C(CCc1ccccc1)Nc1nc2n(n1)C(c1ccc(Cl)cc1)CC(=O)N2 (stereo unspecified)	none
CCOC(=O)c1ccc(NC(=O)c2ccccc2[N+](=O)[O-])cc1	none
COC(=O)/C=c1/s/c(=C(/C#N)C(=O)N2CCCCC2)n(-c2ccccc2)c1=O	none
CC1CC(C)CN(C(=O)c2ccc3c(c2NCCO)C(=O)c2ccccc2C3=O)C1 (stereo unspecified)	MrgX1 PAM 14
CSc1c(C#N)c(N)nc2sc(C(=O)c3ccc(Cl)c(Cl)c3)c(N)c12	MrgX1 antagonist -5.2
COCCNCCCCOc1ccccc1-c1ccccc1	MrgX1 antagonist -5.2
COCCCNc1oc(COc2ccc(Cl)cc2Cl)nc1C#N	none
CCOC(=O)C1=C(c2ccccc2)NC(=S)NC1c1cccc([N+](=O)[O-])c1 (stereo unspecified)	none
Cc1ccc(SCc2cc(-c3ccc(Cl)cc3)on2)cc1	RGS4 act -7.6
CCOC(=O)Nc1ccc2c(c1)N(C(=O)CCN(C)C)c1ccccc1S2	RGS4 act -7
CN(c1ccccc1)P(=O)(N(C)c1ccccc1)N(C)c1ccccc1	RGS4 act -11
Cc1ccc(-n2c(SCC(=O)N/N=C/c3c(C)nn(-c4ccccc4)c3C)nc3ccccc3c2=O)cc1	MrgX1 antagonist -6.4
CCOc1cccc2cc(-c3nnc(NCc4ccco4)s3)c(=O)oc12	MrgX1 antagonist -4.8
Cc1cc(C(=O)NNC(=S)NC2CCCCC2)cs1	none
Nn1c(C2CCC2)nc2cc(Cl)ccc2c1=O	none
CCC1CCCCN1CCCNC(=O)c1ccc(N2CCCC2=O)cc1 (stereo unspecified)	none
CCCCN(CCCC)c1ccc(C(=O)c2ccccc2C(=O)O)c(O)c1	MrgX1 agonist 42
COc1ccc(-c2csc(Nc3ccccc3)n2)cc1	none
O=c1c2c3c(sc2ncn1/N=C/c1ccc([N+](=O)[O-])o1)CCCC3	RGS4 inh 5.2
N#C/C(=C\c1ccc(Cl)cc1)c1nc2ncccc2[nH]1	MrgX1 PAM 19
COc1ccc(/C=N/NC(=O)CN(Cc2ccccc2)S(=O)(=O)c2ccc3c(c2)OCCO3)cc1	MrgX1 antagonist -6.2
CC12CCC(C/C1=N/OC(=O)c1cccc([N+](=O)[O-])c1)C2(C)C (stereo unspecified)	MrgX1 PAM 9.84
